Pf gametocyte: late stage P. falciparum gametocyte viability inhibitors, primary screen, ATP luminescence, HTS; P. falciparum stage V gametocytes, 24 h; inhibition, % at 10.9 µM; hit rate 0.065% among 150,000;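 active = inhibition above the mean plus 3 SD of compounds within the control limits, set per campaign, cut at about 38% in these data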
MT stabilize HCS: microtubule stabilizers in HeLa cells, primary screen, imaging, high-content imaging; AID 2205, 2009; % tubulin-high responders, % at 10 µM; hit rate 0.83% among 200,000; HeLa tubulin immunostaining HCS, 24 h; share of cells brighter than vehicle mean+2SD;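 active = plate Z-score above 3 for both tubulin-high and condensed-nucleus cell shares, with cell loss under 80%, at 10 µM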;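 note: anti alpha tubulin signal scored within the nucleus-defined area of each cell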
WT yeast gro inh: growth inhibition of WT strain, primary screen, mitochondrial fusion inhibitor project, WT and mutant strains, chemical genetic. mitochondrial fusion phenotypic screen. inhibition, % at 10 µM. hit rate 2.1% among 190,000; in the data active = inhibition above about 58%; tested in S. cerevisiae
Cl transport mod: KCC2 cotransporter modulators, thallium flux, primary screen, cell-based, HEK293 KCC2, FluoZin-2 fluorescence, MLSMR; Solute carrier family 12 member 5 (Homo sapiens), Q9H2X9; KCC2 cells, thallium flux FluoZin-2 fluorescence; B-score of Tl+ flux slope (higher = more flux/activation; lower = inhibition) at 10 µM; hit rate 2.2% among 190,000; AID 1456, 2008;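 active = thallium flux slope and its plate-corrected score both differing from the plate sample mean at a set confidence after two filtering rounds, in either direction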;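 note: slope of fluorescence scaled to starting intensity during 10 to 20 s after thallium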
Target sequence (Q9H2X9 whole entry, looked up): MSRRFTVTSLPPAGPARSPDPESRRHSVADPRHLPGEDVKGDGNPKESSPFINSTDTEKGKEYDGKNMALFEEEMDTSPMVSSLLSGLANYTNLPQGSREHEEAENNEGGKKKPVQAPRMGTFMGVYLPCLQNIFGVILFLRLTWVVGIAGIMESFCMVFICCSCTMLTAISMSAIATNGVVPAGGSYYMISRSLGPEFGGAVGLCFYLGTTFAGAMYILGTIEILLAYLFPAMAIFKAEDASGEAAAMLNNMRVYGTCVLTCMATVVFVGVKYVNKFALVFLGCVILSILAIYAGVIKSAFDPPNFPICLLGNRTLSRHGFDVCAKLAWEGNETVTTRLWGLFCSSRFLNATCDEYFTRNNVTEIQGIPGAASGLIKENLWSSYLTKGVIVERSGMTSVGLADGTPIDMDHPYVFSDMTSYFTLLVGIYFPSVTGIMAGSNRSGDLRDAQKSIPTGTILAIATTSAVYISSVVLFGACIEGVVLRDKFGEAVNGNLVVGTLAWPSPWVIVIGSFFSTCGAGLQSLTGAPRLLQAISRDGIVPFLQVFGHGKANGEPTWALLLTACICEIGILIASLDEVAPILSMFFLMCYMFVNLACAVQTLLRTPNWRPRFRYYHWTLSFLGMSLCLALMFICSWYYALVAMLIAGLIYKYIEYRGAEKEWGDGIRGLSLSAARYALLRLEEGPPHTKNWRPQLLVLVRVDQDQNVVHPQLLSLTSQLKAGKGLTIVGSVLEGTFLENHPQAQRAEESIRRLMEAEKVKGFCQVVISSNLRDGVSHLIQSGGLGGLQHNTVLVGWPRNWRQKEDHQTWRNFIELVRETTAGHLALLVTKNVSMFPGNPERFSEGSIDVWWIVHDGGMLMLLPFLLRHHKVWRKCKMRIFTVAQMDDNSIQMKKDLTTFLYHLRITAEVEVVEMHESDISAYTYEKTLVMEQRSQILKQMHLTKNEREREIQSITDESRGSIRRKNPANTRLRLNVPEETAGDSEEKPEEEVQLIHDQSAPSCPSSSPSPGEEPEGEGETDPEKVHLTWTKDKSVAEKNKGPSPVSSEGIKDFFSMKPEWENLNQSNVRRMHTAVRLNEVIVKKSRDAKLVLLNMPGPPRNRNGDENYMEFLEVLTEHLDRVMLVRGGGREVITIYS
bCat nuc transl: modulators of beta-catenin nuclear translocation, primary screen, imaging, HeLa cells, immunofluorescence, high-content. hit rate 0.3% among 190,000. AID 1665, 2009. nuclear translocation activity, % at 5 µM;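 active = nuclear translocation activity above 50% at 5 µM, with a well cell count of 50 or more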;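 note: per-cell ratio of nuclear to cytoplasmic median beta-catenin stain intensity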
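Technique: fluorescence imaging of beta-catenin antibody stain plus DAPI / Material: human HeLa cell line / Incubation: compound treatment 24 h, 37°C, 5% CO2 / Read-out basis: % activation of per-cell nuclear versus cytoplasmic median beta-catenin signal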
Numbers stand for hits; 0 = inactive; - = no result given. Only some compounds are listed: those with a hit (about 4% of all), similar ones and a draw of the others.

SMILES | Pf gametocyte | MT stabilize HCS | WT yeast gro inh | Cl transport mod | bCat nuc transl
CCOC(=O)c1oc2ccccc2c1NC(=O)c1cccc(OC)c1OC | - | 34 | 0 | 0 | 0
CC(Nc1nc(-c2cccc(Br)c2)cs1)c1nc2cc(Cl)c(N3CCCCC3)cc2n1CCOCCO (stereo unspecified) | 0 | - | - | - | -
CCc1ccccc1NC(=O)Cn1nnc(C(=O)NCc2cccs2)c1N | 0 | 30 | 0 | 0 | 0
CNc1oc(C)nc1S(=O)(=O)c1ccc(C)cc1 | 0 | 0 | 67.6 | - | 0
COC(=O)c1cc(C(=O)N2CCN(c3ccccc3OC)CC2)cc([N+](=O)[O-])c1 | 0 | 27.3 | 0 | 0 | 69.7
O=C(C1=C[C@@H](C2CCCCC2)C[C@@H](OCc2ccc(CO)cc2)O1)N1CCN(Cc2ccc3c(c2)OCO3)CC1 | - | 0 | 76 | 0 | 0
CCC(=O)OCC(=O)c1cc(C)n(-c2ccc(Br)cc2)c1C | 0 | 0 | 0 | 0 | 0
CNc1nc(-c2ccc(OC)cc2)c(-c2ccc(OC)cc2)s1 | 0 | 0 | 68.3 | 0 | 0
Cc1ccc([N+](=O)[O-])cc1NC(=S)NC(=O)CC(C)(C)C | 0 | 0 | 68.4 | - | 0
COc1ccc(C2C=C(C34CC5CC(CC(C5)C3)C4)NC(=S)N2)cc1 (stereo unspecified) | 0 | 0 | 70 | 0 | 0
CCN1CCN(c2nc(-c3ccccc3)nc3ccccc23)CC1 | - | 0 | 0 | 0 | 0
CN(C(=O)/C=C/c1ccccc1)C1CCCCC1 | 0 | - | - | - | -
Cc1cc(=S)c2ccccc2[nH]1 | 0 | - | - | 0 | 0
CCOc1ccc2c(c1)sc(N)[n+]2Cc1cc(C)cc2cccnc12 | 0 | 14 | 0 | 0 | 152
Cc1noc(C)c1C(=O)Nc1nnc(CC(C)C)s1 | 0 | - | - | 0 | 0
Cc1ccccc1-c1cc(C(=O)NCc2cccc(C(F)(F)F)c2)nn1CC1CC(c2cccc([N+](=O)[O-])c2)=NO1 (stereo unspecified) | 0 | - | - | - | -
N=c1c2c3c(sc2ncn1Nc1ccccc1)CCC3 | 0 | - | - | 0 | 0
CC(Oc1ccc(Cl)cc1Cl)C(=O)NCCCCc1ccccc1 (stereo unspecified) | - | 0 | 61 | 0 | 0
CCN(C(=O)c1cnc(N2CCN(c3ncccn3)CC2)c2ccccc12)c1cccc(Cl)c1 | 0 | 0 | 62.8 | 0 | 0
CCOc1ccc(Nc2cc(Nc3ccccc3OCC)nc(C=C(C#N)C#N)n2)cc1 | 0 | - | - | 0 | 0
COc1ccc(NC(=S)NC(NC(=O)c2ccc(Cl)cc2Cl)C(Cl)(Cl)Cl)c([N+](=O)[O-])c1 (stereo unspecified) | 0 | 0 | 67.8 | 0 | 0
COc1ccc(Cn2c(-c3ccc(Br)cc3)c[n+]3ccccc23)cc1 | 0 | 0 | 63 | 0 | 0
O=C(Nc1ccc(OC(F)F)c(Cl)c1)Nc1ccc2c(c1)OCO2 | 0 | 0 | 0 | 0 | 0
CC(=O)NN(O)C1N(C)C(=O)N(Cc2ccccc2)C1(C)C (stereo unspecified) | 0 | - | - | - | -
Cc1ccc(C)c(NC(=S)NCCSc2ccc(Cl)cc2)c1 | - | 0 | 77.8 | 0 | 0
SMILES | Pf gametocyte | MT stabilize HCS | WT yeast gro inh | Cl transport mod | bCat nuc transl
CC1=NOC(=O)/C1=C\c1ccc(-c2ccc(Br)cc2)o1 | - | 0 | 75 | 0 | 0
COc1ccccc1CNC(=S)Nc1ccc(F)cc1 | 0 | - | - | - | -
CC[n+]1ccc(/C=C/c2ccc(N(C)C)cc2)c2ccccc21 | 0 | 0 | 87 | 0 | 0
CC1CCN(c2ccc([N+](=O)[O-])cc2C(=O)O)CC1 | - | 0 | 0 | 0 | 0
CCCCCC(=O)Nc1ccc(Cl)cn1 | 0 | 0 | 0 | 0 | -
CCOC(=O)c1[nH]c(C)c(CN(C(C)=O)c2ccc(OCC)cc2)c1C | 0 | 20.1 | 0 | 0 | 0
COc1cccc(CNc2ccc([N+](=O)[O-])cc2Cl)c1O | - | 0 | 0 | 0 | 0
O=C1CCCc2ccccc2N1Cc1ccc(Cl)cc1Cl | 0 | 0 | 0 | - | 0
CCN(CC)S(=O)(=O)c1ccc(C(=O)OCCN2C(=O)c3cccc4c(N5CCOCC5)ccc(c34)C2=O)cc1 | - | 0 | 0 | 0 | 0
c1ccc2c(c1)ncn2CCCCOc1ccc2c(c1)CCC2 | 0 | 0 | 69.2 | - | -
Cc1cc(N2CCN(Cc3cn(C)nc3-c3ccccc3F)CC2)cc(C)n1 | 0 | 21 | 0 | 0 | 69
CCOC(=O)C1(Cc2ccccc2Cl)CCN(C(=O)c2cnccn2)CC1 | 0 | 0 | 0 | 0 | 0
CCOC(=O)C1(C)NC(c2ccco2)C2C(=O)N(C)C(=O)C21 (stereo unspecified) | 0 | 0 | 0 | 0 | 0
CC(C)NC(=S)N/N=C/c1cccs1 | - | 0 | 0 | 0 | 0
O=c1cc(N2CCCCC2)c(-c2ccccc2)nn1Cc1ccc(Cl)cc1Cl | 0 | 0 | 73 | 0 | -
CCC(C)NC(=O)c1nc2c(nnn2Cc2ccccc2Cl)c(=O)[nH]1 (stereo unspecified) | - | 0 | 0 | 0 | 0
COc1ccc(NC(=O)C(=O)NNC(=O)c2cccs2)cc1 | 0 | 0 | 0 | 12 | 0
Cc1ccc2nc(N/N=C/c3ccccc3F)nc(-c3ccccc3)c2c1 | 0 | 0 | 64 | 0 | 0
COc1ccc(Cc2nnc(SCC(=O)Nc3ncc(C)s3)o2)cc1 | - | 0 | 0 | - | 0
CCOC(=O)c1cnc2cc(-c3ccc(Br)cc3)nn2c1C | 0 | - | - | - | -
CCOc1ccccc1NC(=S)NCc1cccn1C | 0 | 0 | 0 | 0 | 0
CCC(=O)N1CCN(c2ccc(NC(=O)c3ccc([N+](=O)[O-])o3)cc2Cl)CC1 | 0 | 0 | 65.8 | 0 | 0
COc1cccc(NC(=O)C2CCCN(S(=O)(=O)c3cccc4cccnc34)C2)c1 (stereo unspecified) | - | 0 | 0 | 0 | 0
Nc1nc(-c2ccccc2)c(N=Nc2ccccc2Cl)s1 | 0 | 0 | 0 | 0 | 0
Cc1ccc2nc(-c3ccccc3)cc(C(=O)N3CCc4ccccc4C3)c2c1 | - | 0 | 0 | 0 | 0
SMILES | Pf gametocyte | MT stabilize HCS | WT yeast gro inh | Cl transport mod | bCat nuc transl
O=C(N/N=C/c1ccc(Br)cc1)c1ccccc1-n1cccc1 | - | 47 | 0 | 0 | 0
Clc1ccc(-c2nc3cnccn3c2NC2CCCC2)cc1 | - | 0 | 68 | 0 | -
O=C(CSc1nc2ccccc2c(=O)n1CCCC(=O)N1CCCC1)NCc1ccco1 | 0 | 0 | 0 | 0 | -
Cc1ccc(Nc2nc3nonc3[nH]c2=O)cc1Cl | - | 0 | 63.7 | 0 | 0
CCOC(=O)C(=Cc1cc(=O)c(OC)co1)C(=O)OCC | 0 | 24.8 | 0 | 0 | 0
O=C(Cn1nnc2ccccc21)OCC(=O)c1ccc(Cl)c(Cl)c1 | - | 0 | 0 | 0 | 0
Cc1ccc(C(=O)NC(=S)NNC(=O)c2ccc([N+](=O)[O-])cc2)cc1 | 0 | - | - | - | -
CCn1c2ccccc2c2cc(NC(=O)c3cccc([N+](=O)[O-])c3C)ccc21 | 0 | 14 | 0 | 0 | 0
O=C(CSCC(=O)N1CCCCC1)Nc1nc(-c2ccc(Cl)s2)cs1 | - | 0 | 72 | 0 | 0
CCOC(=O)c1c(C)sc2c1N(C(C)=O)c1cc(Cl)ccc1S2 | 0 | 0 | 0 | 0 | 0
COc1ccc(S(=O)(=O)NCCSCc2cccc(C)c2)cc1Br | - | 0 | 65 | 0 | 0
CCOC(=O)c1[nH]c(C)c(CN(CCc2ccccc2)S(C)(=O)=O)c1C | - | 0 | 0 | - | 0
S=C(NCCc1ccc(Cl)cc1)NC1CCCC1 | 0 | 0 | 65 | 0 | 0
